The text below walks through data of ChEMBL document CHEMBL4765234 (J Med Chem, 2016).

Structures are written as SMILES.

A short description of data set [1]: Clearance in mouse liver microsomes by LC-MS/MS analysis. In kind it is ADME, Microsome.
A short description of data set [2]: Clearance in rat plasma at 3 mg/kg, po or 1 mg/kg, iv by LC/MS/MS analysis. Format: ADME, organism-based. A digest of the protocol:
(§1)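 Mice, rats and beagle dogs were dosed. Blood was collected into EDTA at set time points and processed to plasma for LC/MS/MS bioanalysis. Parameters were derived by noncompartmental analysis.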

The nature of data set [3]: Oral bioavailability in mouse at 3 mg/kg by LC/MS/MS analysis. To be noted: in vivo. In kind it is ADME, organism-based. In short, it runs like this: (§2)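 Dosed to mice, rats or beagle dogs. Blood collected at selected time points with EDTA anticoagulant, processed to plasma and analysed by LC/MS/MS. Parameters obtained by noncompartmental analysis.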
For a further data set, the target named is T1, RXR alpha/PPAR gamma (Homo sapiens, UniProt P19793+P37231).
T1 sequence (P37231 whole entry): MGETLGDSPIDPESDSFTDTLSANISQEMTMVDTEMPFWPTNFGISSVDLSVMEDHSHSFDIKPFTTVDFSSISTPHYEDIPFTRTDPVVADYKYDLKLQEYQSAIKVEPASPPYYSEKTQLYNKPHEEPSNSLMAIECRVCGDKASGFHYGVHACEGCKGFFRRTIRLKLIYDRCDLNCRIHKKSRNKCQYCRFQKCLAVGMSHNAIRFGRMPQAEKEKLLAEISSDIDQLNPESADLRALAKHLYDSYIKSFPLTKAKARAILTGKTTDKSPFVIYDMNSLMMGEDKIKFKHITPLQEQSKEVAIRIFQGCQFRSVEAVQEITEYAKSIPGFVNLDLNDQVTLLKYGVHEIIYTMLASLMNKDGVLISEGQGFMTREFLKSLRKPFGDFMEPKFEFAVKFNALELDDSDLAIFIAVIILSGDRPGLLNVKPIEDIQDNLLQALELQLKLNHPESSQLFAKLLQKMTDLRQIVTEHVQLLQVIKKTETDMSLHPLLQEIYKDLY
T1 sequence (P19793 whole entry): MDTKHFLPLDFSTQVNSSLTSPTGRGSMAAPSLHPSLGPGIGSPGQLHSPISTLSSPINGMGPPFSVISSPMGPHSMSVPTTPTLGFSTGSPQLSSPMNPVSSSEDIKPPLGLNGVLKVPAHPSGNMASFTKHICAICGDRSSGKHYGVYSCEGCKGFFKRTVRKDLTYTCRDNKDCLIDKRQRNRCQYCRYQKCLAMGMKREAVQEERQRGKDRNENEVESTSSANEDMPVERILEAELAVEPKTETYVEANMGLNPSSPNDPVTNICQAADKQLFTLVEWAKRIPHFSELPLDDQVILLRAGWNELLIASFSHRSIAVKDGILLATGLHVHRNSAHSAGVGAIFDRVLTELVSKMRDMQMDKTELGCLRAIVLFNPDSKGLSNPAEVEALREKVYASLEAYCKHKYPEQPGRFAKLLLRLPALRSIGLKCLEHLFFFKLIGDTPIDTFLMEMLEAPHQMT
Put plainly: Agonist activity at human CMV-fused […]/RXRalpha (unknown origin) expressed in African green monkey CV1 cells transfected with luciferase plasmid measured after 24 hrs by luciferase reporter gene assay. In kind it is cell-based, CV-1. A digest of the protocol:
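CV1 cells were transfected, in DMEM with 5% charcoal-stripped FBS, with CMV-driven full PPARγ and RXRα plus a 2×PPRE TK-promoter luciferase reporter. After overnight growth, cells were replated at 15000/well for 4 h, then treated with 0.17 nM–10 μM in half-log dilutions for 24 h. Lysate luminescence was expressed as % of the maximum from 10 μM reference PPARγ agonist and fit to a 4-parameter logistic.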

Data set [4] is described as follows: Tmax in dog at 3 mg/kg, po or 1 mg/kg, iv by LC/MS/MS analysis. To be noted: in vivo. In kind it is ADME, organism-based, Canis lupus familiaris. In short, it runs like this: as §2
Data set [5] can be described thus: Cmax in rat plasma at 3 mg/kg, po or 1 mg/kg, iv by LC/MS/MS analysis. In kind it is ADME, organism-based. Details: dose 3 mg/kg. In short, it runs like this:
as §1

Data set [6] in a line: Clearance in mouse plasma at 3 mg/kg, po or 1 mg/kg, iv by LC/MS/MS analysis. In kind it is ADME, organism-based. In short, it runs like this:
as §1

Data set [7] can be described thus: Half-life in rat at 3 mg/kg, po or 1 mg/kg, iv by LC/MS/MS analysis. Format: ADME, organism-based. To be noted: in vivo. In short, it runs like this:
as §2

A short description of data set [8]: Oral bioavailability in rat at 3 mg/kg by LC/MS/MS analysis. Format: ADME, organism-based. The following applies: in vivo. In short, it runs like this: as §2
The nature of data set [9]: Elimination half-life in mouse plasma at 3 mg/kg, po or 1 mg/kg, iv by LC/MS/MS analysis. Format: ADME, organism-based. In short, it runs like this: as §2
The nature of data set [10]: Clearance in human liver microsomes by LC-MS/MS analysis. In kind it is ADME, Microsome.
The target in data set [11] is T2, Peroxisome proliferator-activated receptor alpha (Homo sapiens, UniProt Q07869).
T2 sequence (Q07869 whole entry): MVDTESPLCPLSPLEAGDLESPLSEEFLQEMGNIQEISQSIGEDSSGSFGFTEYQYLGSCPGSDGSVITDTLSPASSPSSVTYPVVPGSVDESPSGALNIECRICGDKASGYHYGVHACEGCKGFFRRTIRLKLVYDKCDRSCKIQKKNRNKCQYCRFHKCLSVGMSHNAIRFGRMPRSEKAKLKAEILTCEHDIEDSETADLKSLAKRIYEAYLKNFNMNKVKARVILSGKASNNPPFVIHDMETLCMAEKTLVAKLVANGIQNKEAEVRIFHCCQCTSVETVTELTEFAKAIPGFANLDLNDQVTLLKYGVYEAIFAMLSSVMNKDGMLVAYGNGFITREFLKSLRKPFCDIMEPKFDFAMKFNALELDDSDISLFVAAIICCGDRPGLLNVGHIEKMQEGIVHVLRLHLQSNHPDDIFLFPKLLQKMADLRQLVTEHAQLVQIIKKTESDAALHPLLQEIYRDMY
Put plainly: Agonist activity at human Gal4-fused PPARalpha LBD expressed in African green monkey CV1 cells cotransfected with pRL-SV40 plasmid measured after 24 hrs by luciferase reporter gene assay. Format: cell-based, CV-1. In short, it runs like this: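 CV1 African green monkey kidney cells were cotransfected, in DMEM with 5% charcoal-stripped FBS, with two plasmids: an SV40-driven Gal4 DBD–PPARα or PPARδ LBD hybrid, and a 5×Gal4-element firefly luciferase reporter. Cells were replated at 15000/well for 4 h, then exposed to 0.17 nM–10 μM in half-log steps for 24 h. Luciferase was read, normalized to maximum from 10 μM reference agonist, and fit by a 4-parameter model.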
In general terms: Reporter assays use an easily measured gene product as a stand-in for the process of interest.

Data set [12] in a line: Half-life in mouse at 3 mg/kg, po or 1 mg/kg, iv by LC/MS/MS analysis. In kind it is ADME, organism-based. To be noted: in vivo. In short, it runs like this:
as §2

Data set [13] is described as follows: Drug metabolism in dog feces assessed as metabolite formation by LC-MS/MS analysis. In kind it is ADME, tissue-based, Canis lupus familiaris.
Data set [14] is described as follows: Clearance in dog plasma at 3 mg/kg, po or 1 mg/kg, iv by LC/MS/MS analysis. Format: ADME, organism-based, Canis lupus familiaris. In short, it runs like this:
as §1

Data set [15] is described as follows: Elimination half-life in rat plasma at 3 mg/kg, po or 1 mg/kg, iv by LC/MS/MS analysis. Format: ADME, organism-based. The following applies: read-out: beta t1/2 (converted). In short, it runs like this: as §2
Data set [16] in a line: Drug metabolism in dog hepatocytes assessed as taurine metabolite formation by LC-MS/MS analysis. In kind it is ADME, cell-based, Canis lupus familiaris, Hepatocyte.
Data set [17] in a line: Drug metabolism in human hepatocytes assessed as taurine metabolite formation by LC-MS/MS analysis. Format: ADME, cell-based, Hepatocyte.
A short description of data set [18]: Drug metabolism in rat hepatocytes assessed as N-dealkylation by LC-MS/MS analysis. Format: ADME, cell-based, Hepatocyte.
The nature of data set [19]: Drug metabolism in human hepatocytes assessed as glucuronidation by LC-MS/MS analysis. Format: ADME, cell-based, Hepatocyte.

Broadly, the bioavailability is the share of a dose that reaches the circulation, judged against a reference dose that is usually intravenous. Broadly, the EC50 is the concentration at which the effect is half-maximal. The Tmax is the time at which the peak concentration occurs. One may read the Cmax as the highest concentration seen after dosing. Turning to `CC#C[C@@H](CC(=O)O)c1ccc(OCc2ccc(CN3CCCc4cccc(OC)c43)s2)cc1`, the CLH in data set [1] came to 0.022 h⁻¹; in data set [10], 0.0048 h⁻¹. The clearance in [2] was found to be 3.8 mL/min/kg; in data set [6], 15.4 mL/min/kg; in data set [14] it was 4.6 mL/min/kg. The bioavailability in [3] worked out at 62%; in data set [8], 95%. The EC50 (at RXR alpha/PPAR gamma; in [11]) was above 10 µM each time. In [4], the Tmax is 0.5 h. Also, in data set [5], the Cmax was 4140 ng/mL. The half-life is 5.6 h in [7], 4.2 h in [9], 4.2 h in data set [12] and 5.6 h in data set [15]. Besides, in data set [13], the Drug metabolism entry is “Metabolite_Notdetected”.

Regarding `CC#C[C@@H](CC(=O)O)c1ccc(OCc2ccc(CN3CCC4(C=Cc5ccccc54)CC3)s2)cc1`, the Drug metabolism entry in data set [16], in data set [17], in [18] and in [19] was “Metabolite_Detected” each time.

For the compound `CC#C[C@@H](CC(=O)O)c1ccc(OCc2ccc(CN3CCC4(C=Cc5ccccc54)CC3)cc2)cc1` [LY2881835], the CLH in data set [1] is 0.131 h⁻¹; in data set [10], 0.033 h⁻¹. Besides, the EC50 (at RXR alpha/PPAR gamma; in data set [11]) was above 10 µM each time.

With `CC#C[C@@H](CC(=O)O)c1ccc(OCc2ccc(CN3CCC4(CCc5ccccc54)CC3)s2)cc1`, the CLH in data set [1] came out at 0.288 h⁻¹; in data set [10] it was 0.109 h⁻¹. Further, the Drug metabolism entry in [16] is listed as “Metabolite_Detected”; in data set [17], “Metabolite_Detected”; in data set [18], “Metabolite_Detected”; in data set [19], “Metabolite_Detected”; in data set [13] it was “Metabolite_Notdetected”. Also, the clearance in data set [2] was found to be 20 mL/min/kg; in [6], 9.3 mL/min/kg; in data set [14], 2.2 mL/min/kg. For the same compound, the bioavailability in [3] is 21%; in data set [8], 46%. Also, the EC50 (at RXR alpha/PPAR gamma; in data set [11]) was above 10 µM each time. Further, the Tmax in [4] turned out to be 2 h. Further, the Cmax in [5] was determined as 829 ng/mL. The half-life is 1.6 h in data set [7], 1.7 h in data set [9], 1.7 h in data set [12] and 2 h in [15].
